From ChEMBL document CHEMBL3232838, “Synthesis, crystal structure and biological evaluation of some novel 1,2,4-triazolo[3,4-b]-1,3,4-thiadiazoles and 1,2,4-triazolo[3,4-b]-1,3,4-thiadiazines” (Eur J Med Chem, 2014)

Key:
[1] = system: NCI-H157; assay: Anticancer activity against human NCI-H157 cells at 100 uM after 48 hrs by SRB assay; assay type: functional; details: NCI-H157, 48 h, read-out: GI
In short: (§1)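 RPMI-1640 culture with 10% heat-inactivated FBS, 2 mM glutamine, 1 mM pyruvate and penicillin/streptomycin at 37 °C, 5% CO2. Cells per 96-well well: H157 10⁴, BHK-21 5×10⁴. After 24 h, monolayers were exposed to 100, 10, 1 or 0.1 µM compound for 48 h, with vincristine as standard. Cells were fixed in cold 50% TCA (4 °C, 1 h) and stained with 0.4% SRB in 1% acetic acid (30 min). Dye was dissolved in 10 mM Tris and read at A490 minus A630. Read-out was percent inhibition.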

[2] = system: Leishmania major; assay: Antileishmanial activity against promastigote form of Leishmania major at 10 uM after 72 hrs by MTT assay; assay type: functional
In short: (§2)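 Log-phase promastigotes grown at 25 °C in phenol-red-free D-MEM/F-12 with 10% heat-inactivated FBS, washed in PBS, seeded at 2.5×10⁶/mL (100 µL/well). Compounds in triplicate wells, 72 h at 25 °C; amphotericin B standard. MTT (5 mg/mL stock) 3 h, stopped with 50% isopropanol/10% SDS, OD570 minus 690. Percent inhibition vs control; mean ± SEM of three independent experiments.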

[3] = system: Leishmania major; assay: Antileishmanial activity against promastigote form of Leishmania major at 0.1 uM after 72 hrs by MTT assay; assay type: functional; in short: as §2
[4] = system: Leishmania major; assay: Antileishmanial activity against promastigote form of Leishmania major at 100 uM after 72 hrs by MTT assay; assay type: functional; in short: as §2
[5] = system: NCI-H157; assay: Anticancer activity against human NCI-H157 cells at 1 uM after 48 hrs by SRB assay; assay type: functional; details: NCI-H157, 48 h, read-out: GI; in short: as §1
[6] = Anticancer activity against Syrian golden hamster BHK21 cells at 10 uM after 48 hrs by SRB assay; assay type: functional; details: Mesocricetus auratus, BHK-21, 48 h; read-out: GI; in short: as §1
[7] = system: NCI-H157; assay: Anticancer activity against human NCI-H157 cells at 0.1 uM after 48 hrs by SRB assay; assay type: functional; details: NCI-H157, 48 h, read-out: GI; in short: as §1
[8] = Anticancer activity against Syrian golden hamster BHK21 cells at 1 uM after 48 hrs by SRB assay; assay type: functional; details: Mesocricetus auratus, BHK-21, 48 h; read-out: GI; in short: as §1
[9] = molecular target: Intestinal-type alkaline phosphatase (Bos taurus, UniProt P19111); assay: Inhibition of calf intestinal alkaline phosphatase using p-nitrophenyl phosphate as substrate preincubated for 10 mins before substrate addition after 30 mins
[10] = system: NCI-H157; assay: Anticancer activity against human NCI-H157 cells at 10 uM after 48 hrs by SRB assay; assay type: functional; details: NCI-H157, 48 h, read-out: GI; in short: as §1
[11] = molecular target: Acetylcholinesterase (Electrophorus electricus, UniProt O42275); assay: Inhibition of electric eel acetylcholinesterase using acetylthiocholine iodide as substrate preincubated for 10 mins before substrate addition after 15 mins by Ellman's method
[12] = system: Leishmania major; assay: Antileishmanial activity against promastigote form of Leishmania major at 1 uM after 72 hrs by MTT assay; assay type: functional; in short: as §2
[13] = Anticancer activity against Syrian golden hamster BHK21 cells at 100 uM after 48 hrs by SRB assay; assay type: functional; details: Mesocricetus auratus, BHK-21, 48 h; read-out: GI; in short: as §1
[14] = molecular target: Cholinesterase (Homo sapiens, UniProt P06276); assay: Inhibition of human BChE using butyrylthiocholine iodide as substrate preincubated for 10 mins before substrate addition after 15 mins by Ellman's method
In short: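 Ellman assay in 50 mM Tris-HCl, 0.1 M NaCl, 0.02 M MgCl2, pH 8.0, with DMSO at 1% final. hBChE (3.4 U/mg) is preincubated with compound for 10 min at 25 °C. Blanks lack enzyme or substrate. IC50 from linear regression.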

[15] = Anticancer activity against Syrian golden hamster BHK21 cells at 0.1 uM after 48 hrs by SRB assay; assay type: functional; details: Mesocricetus auratus, BHK-21, 48 h; read-out: GI; in short: as §1

Chain of Acetylcholinesterase (O42275 whole entry): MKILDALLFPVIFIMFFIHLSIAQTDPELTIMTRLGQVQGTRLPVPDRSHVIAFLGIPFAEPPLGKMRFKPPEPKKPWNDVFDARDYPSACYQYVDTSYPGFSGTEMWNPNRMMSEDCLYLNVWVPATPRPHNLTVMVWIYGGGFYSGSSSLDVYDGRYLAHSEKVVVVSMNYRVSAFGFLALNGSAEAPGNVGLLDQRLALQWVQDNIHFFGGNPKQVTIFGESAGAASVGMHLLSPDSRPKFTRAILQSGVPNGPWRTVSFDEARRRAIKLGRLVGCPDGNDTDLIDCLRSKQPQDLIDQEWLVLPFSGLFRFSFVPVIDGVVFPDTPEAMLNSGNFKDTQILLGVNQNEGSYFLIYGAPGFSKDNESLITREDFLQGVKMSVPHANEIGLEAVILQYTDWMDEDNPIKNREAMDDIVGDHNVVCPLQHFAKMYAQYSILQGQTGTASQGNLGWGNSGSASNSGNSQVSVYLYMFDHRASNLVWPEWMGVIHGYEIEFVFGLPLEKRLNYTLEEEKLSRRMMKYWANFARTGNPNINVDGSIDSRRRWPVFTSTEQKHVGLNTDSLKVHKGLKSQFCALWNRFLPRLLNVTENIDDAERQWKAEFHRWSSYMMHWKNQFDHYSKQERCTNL
Chain of Intestinal-type alkaline phosphatase (P19111 whole entry): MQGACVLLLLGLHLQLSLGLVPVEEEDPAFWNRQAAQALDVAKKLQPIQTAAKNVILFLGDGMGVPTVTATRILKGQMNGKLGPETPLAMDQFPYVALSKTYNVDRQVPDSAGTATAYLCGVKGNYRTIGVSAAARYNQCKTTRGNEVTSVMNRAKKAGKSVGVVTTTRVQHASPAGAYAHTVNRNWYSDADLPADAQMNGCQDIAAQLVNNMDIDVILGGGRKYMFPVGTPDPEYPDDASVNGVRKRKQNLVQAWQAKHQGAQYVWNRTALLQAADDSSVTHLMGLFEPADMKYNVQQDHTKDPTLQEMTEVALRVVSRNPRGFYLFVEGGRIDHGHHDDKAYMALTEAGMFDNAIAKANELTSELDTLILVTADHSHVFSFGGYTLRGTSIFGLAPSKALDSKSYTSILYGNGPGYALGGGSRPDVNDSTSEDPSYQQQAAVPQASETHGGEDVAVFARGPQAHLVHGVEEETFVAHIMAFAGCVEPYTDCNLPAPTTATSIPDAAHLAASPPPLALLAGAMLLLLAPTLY
Chain of Cholinesterase (P06276 whole entry): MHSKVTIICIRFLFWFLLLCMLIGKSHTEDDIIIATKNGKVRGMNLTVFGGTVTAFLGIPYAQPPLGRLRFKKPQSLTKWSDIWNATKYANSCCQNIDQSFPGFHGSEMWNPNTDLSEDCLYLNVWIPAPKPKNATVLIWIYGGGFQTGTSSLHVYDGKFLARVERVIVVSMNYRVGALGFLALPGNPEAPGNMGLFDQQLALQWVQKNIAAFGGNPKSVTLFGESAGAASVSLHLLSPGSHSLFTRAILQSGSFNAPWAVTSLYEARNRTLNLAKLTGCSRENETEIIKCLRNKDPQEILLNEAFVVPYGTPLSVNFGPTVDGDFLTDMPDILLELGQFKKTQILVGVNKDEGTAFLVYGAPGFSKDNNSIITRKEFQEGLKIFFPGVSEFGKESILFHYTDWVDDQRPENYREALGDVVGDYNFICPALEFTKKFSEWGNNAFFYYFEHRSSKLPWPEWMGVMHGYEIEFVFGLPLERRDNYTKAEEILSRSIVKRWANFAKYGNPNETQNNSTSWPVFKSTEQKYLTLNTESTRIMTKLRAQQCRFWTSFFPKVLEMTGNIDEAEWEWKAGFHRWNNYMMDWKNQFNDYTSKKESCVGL

SMILES | inhibition of growth at 100 µM [1] [%] | inhibition at 10 µM [2] [%] | inhibition at 0.1 µM [3] [%] | inhibition at 100 µM [4] [%] | inhibition of growth at 1 µM [5] [%] | inhibition of growth at 10 µM [6] [%] | inhibition of growth at 0.1 µM [7] [%] | inhibition of growth at 1 µM [8] [%] | IC50 [9] [µM] | inhibition of growth at 10 µM [10] [%] | IC50 [11] [µM] | inhibition at 1 µM [12] [%] | inhibition of growth at 100 µM [13] [%] | IC50 [14] [µM] | inhibition of growth at 0.1 µM [15] [%] | inhibition [14] [%] | inhibition of growth at 100 µM ([4]; read-out: GI) [%]
c1ccc(-c2ccc(C3=Nn4c(nnc4-c4ccncc4)SC3)cc2)cc1 | 56.9 | 58.9 | 52.3 | 61.2 | 47.8 | 41.8 | 44.5 | 37.5 | 3.84 | 62.3 | 16.1 | 55.9 | 45.8 | 42.6 | 32.7 |  | 
Fc1cccc(C2=Nn3c(nnc3-c3ccncc3)SC2)c1 | 78.6 | 49.6 | 44.9 | 52.3 | 72.3 | 61.2 | 69.6 | 56.9 | 9.83 | 75.6 | 18.6 | 46.1 | 64.3 |  | 54.6 | 38.7 | 
CCOc1ccc(Cc2nn3c(-c4ccncc4)nnc3s2)cc1 | 70.5 | 63 | 56.4 | 66.8 | 63.8 | 45.4 | 60.2 | 40.9 | 6.17 | 67.4 | 3.48 | 60.8 | 48.6 | 32.1 | 38.2 |  | 
c1coc(-c2nn3c(-c4ccncc4)nnc3s2)c1 | 67.9 | 77.2 | 71.5 | 81.2 | 60.9 | 48.2 | 56 | 44.9 | 3.24 | 63.8 | 12.4 | 75.8 | 50.9 | 61.6 | 41 |  | 
Fc1cc(Cl)ccc1-c1nn2c(-c3ccncc3)nnc2s1 | 85.5 | 49.5 | 42.5 | 52.5 | 77.8 | 51.6 | 73.7 | 47.2 | 0.92 | 80.9 | 21.3 | 46.2 | 55.6 | 9.57 | 44.4 |  | 
O=[N+]([O-])c1cccc(C2=Nn3c(nnc3-c3ccncc3)SC2)c1 | 69.4 | 59.6 | 54.6 | 63.1 | 62.1 | 62.5 | 57.9 | 55.1 | 3.59 | 65.5 | 28 | 57.5 | 67.1 | 16.6 | 48.2 |  | 
Cc1ccccc1OCc1nn2c(-c3ccncc3)nnc2s1 | 59.2 | 68.9 | 62.1 | 71.4 | 53.2 | 56.5 | 50.5 | 54.9 | 3.08 | 56.8 | 41.5 | 65.5 | 62.1 | 51.3 | 51.2 |  | 
Fc1ccc(-c2nn3c(-c4ccncc4)nnc3s2)cc1Cl | 53.7 | 54.3 | 47.7 | 56.7 | 46.6 | 46.3 | 43.6 | 43.6 | 2.01 | 50.9 | 30.2 | 51.6 | 51.4 |  | 40.9 | 14.4 | 
CC[C@]1(O)C[C@H]2CN(CCc3c([nH]c4ccccc34)[C@@](C(=O)OC)(c3cc4c(cc3OC)N(C=O)[C@H]3[C@@](O)(C(=O)OC)[C@H](OC(C)=O)[C@]5(CC)C=CCN6CC[C@]43[C@@H]65)C2)C1 [VINCRISTINE] | 74.5 |  |  |  | 70.9 | 72.6 | 69.8 | 70.9 |  | 72.6 |  |  | 74.5 |  | 69.8 |  | 
c1ccc2c(C3=Nn4c(nnc4-c4ccncc4)SC3)cccc2c1 | 68.2 | 52.9 | 47.3 | 55.6 | 59.9 | 64.7 | 55.2 | 60.7 | 4.45 | 63.7 | 13.7 | 49 | 69.2 | 52.8 | 53.3 |  | 
Fc1ccc(OCc2nn3c(-c4ccncc4)nnc3s2)cc1 | 32 | 51.4 | 46.7 | 53.8 | 25.6 | 48.3 | 21.3 | 45.4 | 2.59 | 28.5 | 36.8 | 49.1 | 52.7 | 54.1 | 43.8 |  | 
Oc1ccc(OCc2nn3c(-c4ccncc4)nnc3s2)cc1 | 63.7 | 45.3 | 37.2 | 48 | 56.3 | 56.2 | 52.6 | 53.7 | 5.61 | 60.9 | 15.6 | 41.9 | 60.5 | 39.1 | 51.6 |  | 
CN(C)C(=O)Oc1cccc([N+](C)(C)C)c1 [NEOSTIGMINE] |  |  |  |  |  |  |  |  |  |  | 14.2 |  |  | 26.1 |  |  | 
COc1ccc(OCc2nn3c(-c4ccncc4)nnc3s2)cc1 | 68.9 | 57.2 | 49.6 | 60.5 | 61.7 | 71.9 | 57.2 | 68.8 | 3.72 | 65.6 | 0.77 | 52.2 | 74 | 37.9 | 63.3 |  | 
C[C@@H]1[C@H](O)[C@@H](C)/C=C/C=C/C=C/C=C/C=C/C=C/C=C/[C@H](O[C@@H]2O[C@H](C)[C@@H](O)[C@H](N)[C@@H]2O)C[C@@H]2O[C@](O)(C[C@@H](O)C[C@@H](O)[C@H](O)CC[C@@H](O)C[C@@H](O)CC(=O)O[C@H]1C)C[C@H](O)[C@H]2C(=O)O [AMPHOTERICIN B] |  | 76.3 | 69.9 | 79.8 |  |  |  |  |  |  |  | 74.8 |  |  |  |  | 
Nn1c(S)nnc1-c1ccncc1 | 51.5 | 36.7 | 30.9 |  | 43.4 | 45.1 | 40.4 | 42.1 | 4.43 | 47.4 | 13.5 | 33.6 | 48.3 | 49.6 | 39.6 |  | 39.5
